According to ChEMBL document CHEMBL4715682, “Potent trifluoromethoxy, trifluoromethylsulfonyl, trifluoromethylthio and pentafluorosulfanyl containing (1,3,4-oxadiazol-2-yl)benzamides against drug-resistant Gram-positive bacteria” (RSC Med Chem, 2020):
In brackets after ≈: the same amount, converted by molar mass. Activity calls are given as the source filed them. The calls are words filed in the database; no cut-off is given here.

What was measured:
[1] = Hemolytic activity in human RBC at 64 ug/ml incubated for 60 mins relative to control; type: ADME, cell-based, Erythrocyte; conditions: red blood cells (erythrocytes), at 64 µg/mL, read-out: Activity
Summary of the method: (§1)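 Single-donor human erythrocytes as a 5% v/v suspension in PBS. Compounds serially diluted in PBS, in triplicate, and incubated with RBCs at 37 °C for 60 min. PBS served as the negative control and Triton-X as the positive control. Samples spun at 4,000 rpm for 5 min and supernatant absorbance read at 540 nm. Percent hemolysis = 100×(sample−negative)/(positive−negative).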

[2] = test system: Staphylococcus epidermidis; assay: Antibacterial activity against Staphylococcus epidermidis NRS101 assessed as inhibition of visible bacterial growth incubated for 18 to 20 hrs by CLSI method; type: functional; conditions: time 18-20 hrs
Summary of the method: (§2)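 Broth microdilution per CLSI. Strains grown aerobically overnight on TSA at 37 °C, suspended to 0.5 McFarland, diluted in CAMHB to about 5×10^5 CFU/mL. Agents serially diluted across plate; aerobic incubation 37 °C for 18-20 h. MIC = lowest concentration completely preventing visible growth.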

Staphylococcus aureus [3] = assay: Bacteriostatic activity against methicillin-resistant Staphylococcus aureus ATCC 33592 assessed as reduction in bacterial growth incubated for 18 hrs by CLSI method; type: functional
Staphylococcus aureus [4] = assay: Synergistic antibacterial activity against methicillin-resistant Staphylococcus aureus ATCC 33592 assessed as fractional inhibitory concentration index in presence of methicillin by checkerboard assay; type: functional
Enterococcus faecalis [5] = assay: Antibacterial activity against vancomycin- resistant Enterococcus faecalis ATCC 700221 assessed as inhibition of visible bacterial growth incubated for 18 to 20 hrs by CLSI method; type: functional; conditions: time 18-20 hrs
Summary of the method: (§3)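 CLSI broth microdilution. Strains grown aerobically overnight on tryptic soy agar at 37 °C, adjusted to 0.5 McFarland and diluted in cation-adjusted Mueller–Hinton broth to about 5×10^5 CFU/mL. Compounds and control drugs serially diluted across the plate. Incubated aerobically at 37 °C for 18-20 h. MIC is the lowest concentration with no visible growth.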

Staphylococcus aureus [6] = assay: Antibacterial activity against methicillin-resistant Staphylococcus aureus NRS385 assessed as inhibition of visible bacterial growth incubated for 18 to 20 hrs by CLSI method; type: functional; conditions: time 18-20 hrs; summary of the method: as §3
Acinetobacter baumannii = assay: Antibacterial activity against Acinetobacter baumannii ATCC 19606 RW4 assessed as inhibition of visible bacterial growth at 16 ug/ml incubated for 18 to 20 hrs by CLSI method; type: functional, organism-based; conditions: ATCC 19606 = CIP 70.34 = JCM 6841 RW4, dose 16.0 µg/ml, time 18-20 hrs; summary of the method: as §3
Staphylococcus aureus [7] = assay: Antibacterial activity against methicillin-resistant Staphylococcus aureus ATCC 33592 assessed as inhibition of visible bacterial growth incubated for 18 to 20 hrs by CLSI method; type: functional; conditions: time 18-20 hrs; summary of the method: as §3
[8] = Hemolytic activity in human RBC at 32 ug/ml incubated for 60 mins relative to control; type: ADME, cell-based, Erythrocyte; conditions: red blood cells (erythrocytes), at 32 µg/mL, read-out: Activity; summary of the method: as §1
Staphylococcus aureus [9] = assay: Antibacterial activity against methicillin-resistant Staphylococcus aureus USA400 infected in mouse J774 cells assessed as log reduction in intracellular growth at 8 ug/ml incubated for 18 to 22 hrs; type: functional; conditions: dose 8 µg/ml; time 18-22 hrs
Summary of the method: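 J774 murine macrophages grown in DMEM with 10% FBS at 37 °C, 5% CO2. Cells infected with MRSA USA400 at MOI about 10:1 for 1 h, then washed with gentamicin to remove extracellular bacteria. Agents added at 8 or 16 μg/mL in triplicate, with DMSO vehicle control, for 24 h. Cells lysed with 0.1% Triton-X, lysates plated on tryptic soy agar, and CFU counted after 18-22 h at 37 °C. Analysed by two-way ANOVA with Dunnett's test.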

Staphylococcus aureus [10] = assay: Synergistic antibacterial activity against methicillin-resistant Staphylococcus aureus ATCC 33592 assessed as fractional inhibitory concentration index in presence of linezolid by checkerboard assay; type: functional
Staphylococcus aureus [11] = assay: Antibacterial activity against methicillin-resistant Staphylococcus aureus NRS386 assessed as inhibition of visible bacterial growth incubated for 18 to 20 hrs by CLSI method; type: functional; conditions: time 18-20 hrs; summary of the method: as §3
Staphylococcus aureus [12] = assay: Antibacterial activity against vancomycin-resistant Staphylococcus aureus 12 assessed as inhibition of visible bacterial growth incubated for 18 to 20 hrs by CLSI method; type: functional; conditions: time 18-20 hrs; summary of the method: as §3
Staphylococcus aureus [13] = assay: Antibacterial activity against methicillin-resistant Staphylococcus aureus ATCC 33592 assessed as reduction in bacterial count at 3 x MIC incubated upto 24 hrs by time kill analysis; type: functional; conditions: time hrs <=24
Summary of the method: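 Time-kill assay. […] Samples taken at 0, 2, 4, 8, 12 and 24 h, serially diluted in PBS and plated on tryptic soy agar. Viable CFU/mL counted after 18-20 h at 37 °C.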

Staphylococcus aureus [14] = assay: Antibacterial activity against methicillin-resistant Staphylococcus aureus NRS123 assessed as inhibition of visible bacterial growth incubated for 18 to 20 hrs by CLSI method; type: functional; conditions: time 18-20 hrs; summary of the method: as §3
Escherichia coli = assay: Antibacterial activity against Escherichia coli ATCC 25404 assessed as inhibition of visible bacterial growth at 16 ug/ml incubated for 18 to 20 hrs by CLSI method; type: functional, organism-based; conditions: B ATCC 25404, dose 16.0 µg/ml, time 18-20 hrs; summary of the method: as §3
J774 = assay: Cytotoxicity against mouse J774 cells assessed as reduction in cell viability at 32 ug/ml incubated for 24 hrs by MTS assay; type: cell-based; conditions: j774, 24 h, dose 32 µg/ml
Staphylococcus aureus [15] = assay: Antibacterial activity against methicillin-resistant Staphylococcus aureus NRS 119 assessed as inhibition of visible bacterial growth incubated for 18 to 20 hrs by CLSI method; type: functional; conditions: time 18-20 hrs; summary of the method: as §3
Staphylococcus aureus [16] = assay: Antibacterial activity against methicillin-resistant Staphylococcus aureus NRS382 assessed as inhibition of visible bacterial growth incubated for 18 to 20 hrs by CLSI method; type: functional; conditions: time 18-20 hrs; summary of the method: as §3
Staphylococcus aureus [17] = assay: Synergistic antibacterial activity against methicillin-resistant Staphylococcus aureus ATCC 33592 assessed as fractional inhibitory concentration index in presence of Vancomycin; type: functional
Enterococcus faecalis [18] = assay: Antibacterial activity against vancomycin- resistant Enterococcus faecalis ATCC 51299 assessed as inhibition of visible bacterial growth incubated for 18 to 20 hrs by CLSI method; type: functional; conditions: time 18-20 hrs; summary of the method: as §3
Staphylococcus aureus [19] = assay: Antibacterial activity against methicillin-resistant Staphylococcus aureus NRS383 assessed as inhibition of visible bacterial growth incubated for 18 to 20 hrs by CLSI method; type: functional; conditions: time 18-20 hrs; summary of the method: as §3
Staphylococcus aureus [20] = assay: Antibacterial activity against methicillin-sensitive Staphylococcus aureus ATCC 6538 assessed as inhibition of visible bacterial growth incubated for 18 to 20 hrs by CLSI method; type: functional; conditions: time 18-20 hrs; summary of the method: as §3
Staphylococcus aureus [21] = assay: Antibacterial activity against vancomycin-resistant Staphylococcus aureus 10 assessed as inhibition of visible bacterial growth incubated for 18 to 20 hrs by CLSI method; type: functional; conditions: time 18-20 hrs; summary of the method: as §3
Listeria monocytogenes = assay: Antibacterial activity against Listeria monocytogenes ATCC 19111 assessed as inhibition of visible bacterial growth incubated for 18 to 20 hrs by CLSI method; type: functional; conditions: time 18-20 hrs; summary of the method: as §2
Staphylococcus aureus [22] = assay: Antibacterial activity against methicillin-resistant Staphylococcus aureus NRS387 assessed as inhibition of visible bacterial growth incubated for 18 to 20 hrs by CLSI method; type: functional; conditions: time 18-20 hrs; summary of the method: as §3
Streptococcus pneumoniae = assay: Antibacterial activity against cephalosporin-resistant Streptococcus pneumoniae ATCC 51916 assessed as inhibition of visible bacterial growth incubated for 18 to 20 hrs by CLSI method; type: functional; conditions: time 18-20 hrs; summary of the method: as §3
Staphylococcus aureus [23] = assay: Antibacterial activity against methicillin-resistant Staphylococcus aureus NRS484 assessed as inhibition of visible bacterial growth incubated for 18 to 20 hrs by CLSI method; type: functional; conditions: time 18-20 hrs; summary of the method: as §3

O=C(Nc1nnc(-c2cccs2)o1)c1ccc(S(=O)(=O)C(F)(F)F)cc1
hemolysis at 1 h, 64 ug/ml [1]: 35%
MIC [2]: 4 µg/mL (≈ 9.92 µM)
MBC (Staphylococcus aureus [3]): > 128 µg/mL
fractional inhibitory concentration index (FICI) (Staphylococcus aureus [4]): 0.53
MIC (Enterococcus faecalis [5]): 4 µg/mL (≈ 9.92 µM)
MIC (Staphylococcus aureus [6]): 8 µg/mL (≈ 19.8 µM)
inhibition (Acinetobacter baumannii): inactive
MIC (Staphylococcus aureus [7]): 0.5 µg/mL (≈ 1.24 µM)
hemolysis at 1 h, 32 ug/ml [8]: 23%
Activity (Staphylococcus aureus [9]): 0.5 log10CFU/ml
fractional inhibitory concentration index (FICI) (Staphylococcus aureus [10]): 1.03
MIC (Staphylococcus aureus [11]): 4 µg/mL (≈ 9.92 µM)
MIC (Staphylococcus aureus [12]): 8 µg/mL (≈ 19.8 µM)
Activity (Staphylococcus aureus [13]): 1.04 log10CFU/ml
MIC (Staphylococcus aureus [14]): 4 µg/mL (≈ 9.92 µM)
inhibition (Escherichia coli): inactive
Activity (J774): Non-Toxic
MIC (Staphylococcus aureus [15]): 8 µg/mL (≈ 19.8 µM)
MIC (Staphylococcus aureus [16]): 8 µg/mL (≈ 19.8 µM)
fractional inhibitory concentration index (FICI) (Staphylococcus aureus [17]): 1.03
MIC (Enterococcus faecalis [18]): 4 µg/mL (≈ 9.92 µM)
MIC (Staphylococcus aureus [19]): 8 µg/mL (≈ 19.8 µM)
MIC (Staphylococcus aureus [20]): 8 µg/mL (≈ 19.8 µM)
MIC (Staphylococcus aureus [21]): 4 µg/mL (≈ 9.92 µM)
MIC (Listeria monocytogenes): 2 µg/mL (≈ 4.96 µM)
MIC (Staphylococcus aureus [22]): 4 µg/mL (≈ 9.92 µM)
MIC (Streptococcus pneumoniae): 2 µg/mL (≈ 4.96 µM)
MIC (Staphylococcus aureus [23]): 4 µg/mL (≈ 9.92 µM)
